Measurements from PubChem BioAssay.
Active and inactive are the calls of the source.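 How the source made its calls, unless noted: active means GFP response above 150% of the DMSO level; inconclusive means fewer than 70 events counted for a yeast strain; inactive means the rest.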

How the values were obtained:
[1] = hit retest on RPL19A-GFP reporter strain – cell-based, S. cerevisiae, flow cytometry, cherry picks, mother/daughter gates, confirmation (AID 2270;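 active means GFP response below 50% of the DMSO control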); details: 3 h, at 10 µM, stronger effect = lower value, 100 = same GFP as DMSO wells
[2] = yeast TOR pathway reporter LAP4-GFP change – cell-based, cherry picks, flow cytometry, mother/daughter gates, confirmation (AID 2271;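 active means GFP response above 150% of the DMSO control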;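 further: ratio of sample to DMSO plate mean so 100% equals DMSO level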); details: S. cerevisiae LAP4-GFP strain, 3 h, at 10 µM, stronger effect = higher value, 100 means same as DMSO control
Method in brief: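 System: GFP-fusion yeast strain; Incubation: compound exposure 3 h at 30 °C, end-over-end rotation; Measured by: GFP by flow cytometry; Read-out: median GFP fluorescence as percent of plate-mean DMSO wells; Medium: synthetic complete (SC) yeast growth medium; Compound: single test-compound dose, 10 µM final; Benchmarks: DMSO-only negative wells, rapamycin 400 ng/mL positive wells.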

[3] = TOR pathway reporter MEP2-GFP, retest of hits – S. cerevisiae, flow cytometry GFP, cherry picks, confirmation (AID 2272;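 active means GFP response above 150% of the DMSO control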;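 further: ratio of well signal to plate DMSO mean so 100% equals DMSO level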); details: S. cerevisiae MEP2-GFP strain, 3 h, at 10 µM, stronger effect = higher value
[4] = yeast AGP1-GFP fluorescence change, single-dose – cell-based, flow cytometry, S. cerevisiae, cherry picks, confirmation (AID 2273);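 further: median GFP channel fluorescence over the whole cell population gate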; details: S. cerevisiae AGP1-GFP strain, 3 h, at 10 µM
[5] = TOR pathway CIT2 reporter hit retest – S. cerevisiae, GFP fusion, cherry picks, mother/daughter gates, confirmation (AID 2274); details: S. cerevisiae CIT2-GFP strain, flow cytometry, 3 h, at 10 µM, stronger effect = higher value
[6] = measured here: daughter cell gate
[7] = measured here: mother cell gate
[8] = measured here: daughter cell gate response
[9] = measured here: mother cell gate response

Row | SMILES | GFP response vs DMSO [1] | GFP response vs DMSO [1, 6] [%] | GFP response vs DMSO [1, 7] [%] | GFP response relative to DMSO [2] | GFP response relative to DMSO [2, 8] [%] | GFP response relative to DMSO [2, 9] [%] | GFP response vs DMSO [3] | GFP response, % of DMSO [4] | GFP response, % of DMSO [5] | GFP response, % of DMSO [5, 6] [%] | GFP response, % of DMSO [5, 7] [%]
1 | COc1ccc(N2C(=O)C(Cl)=C(Nc3ccccc3OC)C2=O)cc1 | 101% (inactive) | 98.4 | 102 | 98.2% (inactive) | 94.2 | 98.4 | 105% (inactive) | 98% (inactive) | 97.3% (inactive) | 97.4 | 98.1
2 | COc1ccc(N(CC(=O)N/N=C/c2cc(OC)ccc2OC)S(=O)(=O)c2ccccc2)cc1 | 96% (inactive) | 97.4 | 86.9 | 92.8% (inactive) | 96 | 92.9 | 96.2% (inactive) | 99.1% (inactive) | 99.7% (inactive) | 101 | 99.7
3 | O=C1c2cccc3cccc(c23)C(=O)N1c1nncs1 | 103% (inactive) | 102 | 103 | 91.4% (inactive) | 94.1 | 92.1 | 102% (inactive) | 99.8% (inactive) | 96.5% (inactive) | 94.8 | 99.8
4 | Cc1nc(Sc2ccccc2)c(C#N)c(C)c1[N+](=O)[O-] | 98.2% (inactive) | 99.4 | 96.6 | 94.1% (inactive) | 92.8 | 91.9 | 109% (inactive) | 88.4% (inactive) | 115% (inactive) | 117 | 113
5 | O=c1oc2cc(Oc3c([N+](=O)[O-])cc(C(F)(F)F)cc3[N+](=O)[O-])ccc2c2c1CCCC2 | 95.4% (inactive) | 90.7 | 86.8 | 246% (active) | 153 | 249 | 105% (inactive) | 108% (inactive) | 100% (inactive) | 97.4 | 94.4
6 | O=C(c1cccc(COCC(F)(F)C(F)F)c1)N1CCN(c2ccccc2)CC1 | 101% (inactive) | 101 | 102 | 100% (inactive) | 97.9 | 97.5 | 104% (inactive) | 102% (inactive) | 97.8% (inactive) | 96.4 | 98
7 | COc1ccc(OC)c(NC(=O)c2cccc3c2C(=O)N(C2CCCCC2)C3)c1 | 97.8% (inactive) | 98.4 | 98.4 | 92.8% (inactive) | 92.8 | 90.8 | 98.3% (inactive) | 97.8% (inactive) | 101% (inactive) | 103 | 98.5
8 | O=C1c2ccccc2C(=O)C2OC12 (stereo not drawn) | 101% (inactive) | 99.6 | 88.1 | 218% (active) | 179 | 201 | 226% (active) | 133% (inactive) | 101% (inactive) | 100 | 85.8
9 | O=C1C(Cl)=C(N2CCN(Cc3ccccc3)CC2)C(=O)N1Cc1ccccc1 | 97% (inactive) | 98.1 | 98 | 99.5% (inactive) | 101 | 98.4 | 94.7% (inactive) | 102% (inactive) | 100% (inactive) | 101 | 99.3
10 | Clc1cccc(Cn2ncc3ccccc32)c1 | 95% (inactive) | 95.1 | 94.9 | 103% (inactive) | 102 | 103 | 92% (inactive) | 94.1% (inactive) | 95.5% (inactive) | 95.4 | 95
11 | Cc1cc(C)c(C)c(S(=O)(=O)ON2C(=O)c3ccccc3C2=O)c1C | 103% (inactive) | 97.5 | 94.1 | 206% (active) | 170 | 204 | 114% (inactive) | 97.3% (inactive) | 105% (inactive) | 113 | 91
12 | COc1ccc2c(c1)c(/C=C/c1cc[n+](C)cc1)cn2C | 105% (inactive) | 107 | 106 | 136% (inactive) | 143 | 134 | 162% (inactive) | 111% (inactive) | 150% (inactive) | 158 | 145
13 | CCOc1cc(N2CCOCC2)c(OCC)cc1NC(=O)C(NC(=O)c1ccco1)C(C)C (stereo not drawn) | 102% (inactive) | 101 | 102 | 91.4% (inactive) | 95.6 | 93.1 | 107% (inactive) | 99.6% (inactive) | 108% (inactive) | 108 | 108
14 | COc1cccc(/C=N\NC(=O)c2cc(OCC(F)(F)F)ccc2OCC(F)(F)F)c1 | 98.6% (inactive) | 99.1 | 97.9 | 94.1% (inactive) | 92.8 | 92.9 | 100% (inactive) | 96% (inactive) | 99.7% (inactive) | 101 | 98.5
15 | CS/C(N)=N/N=C/c1ccc2c(c1)OCO2 | 97.8% (inactive) | 98.9 | 97.7 | 106% (inactive) | 102 | 108 | 100% (inactive) | 102% (inactive) | 103% (inactive) | 103 | 102
16 | CCOC(=O)c1ccc(N=Cc2nc(-c3ccccc3)oc2OC(C)=O)cc1 | 104% (inactive) | 105 | 101 | 154% (active) | 138 | 170 | 96.8% (inactive) | 92.2% (inactive) | 93% (inactive) | 93.8 | 89.5
17 | Cc1ccccc1OC1CCN(C(=O)C2CCC(=O)N(C3CCCC3)C2)CC1 (stereo not drawn) | 97.6% (inactive) | 98.4 | 97.7 | 101% (inactive) | 99.2 | 99.3 | 105% (inactive) | 96.6% (inactive) | 95.5% (inactive) | 95.4 | 95

Row | SMILES | GFP response vs DMSO [1] | GFP response vs DMSO [1, 6] [%] | GFP response vs DMSO [1, 7] [%] | GFP response relative to DMSO [2] | GFP response relative to DMSO [2, 8] [%] | GFP response relative to DMSO [2, 9] [%] | GFP response vs DMSO [3] | GFP response, % of DMSO [4] | GFP response, % of DMSO [5] | GFP response, % of DMSO [5, 6] [%] | GFP response, % of DMSO [5, 7] [%]
18 | CCc1cc(=O)oc2c(CN3CCCC3)c(O)c(Cl)cc12 | 97.6% (inactive) | 101 | 95.8 | 104% (inactive) | 105 | 100 | 110% (inactive) | 98.4% (inactive) | 107% (inactive) | 105 | 102
19 | COc1ccc2c(c1)C=Cc1ccccc1O2 | 98.4% (inactive) | 97.6 | 99.5 | 99.2% (inactive) | 99.2 | 99.3 | 98.3% (inactive) | 95.6% (inactive) | 104% (inactive) | 106 | 102
20 | Cc1ccc(S(=O)(=O)N2C3C=CC(C3)C2C(=O)O)cc1 (stereo not drawn) | 96% (inactive) | 97.6 | 95.2 | 95.3% (inactive) | 96 | 94.4 | 106% (inactive) | 98.4% (inactive) | 97.2% (inactive) | 97.6 | 98.2
21 | O=C1c2ccccc2C2=Nc3ccccc3SC(c3cccc(F)c3)C12 (stereo not drawn) | 102% (inactive) | 98.4 | 102 | 106% (inactive) | 108 | 102 | 139% (inactive) | 103% (inactive) | 117% (inactive) | 106 | 106
22 | O=C(O)c1ccn2c(C(=O)c3ccc(Cl)cc3)c(-c3ccccc3)cc2c1 | 96.2% (inactive) | 92.3 | 99.8 | 114% (inactive) | 107 | 115 | 104% (inactive) | 94.7% (inactive) | 92.1% (inactive) | 89 | 92.1
23 | COC(=O)Cc1csc(Nc2ccc(F)c(Cl)c2)n1 | 101% (inactive) | 102 | 100 | 97.4% (inactive) | 98.7 | 98.3 | 95.7% (inactive) | 93.7% (inactive) | 110% (inactive) | 106 | 107
24 | Cc1ccsc1C(=O)N(Cc1nnc(-c2ccccc2Cl)o1)C1CC1 | 95.8% (inactive) | 97.3 | 95.2 | 98.9% (inactive) | 96 | 100 | 103% (inactive) | 102% (inactive) | 100% (inactive) | 99.3 | 99.3
25 | c1cc2c(cc1C1CCCCC1)c1c3n2CCCNC3CCC1 (stereo not drawn) | 101% (inactive) | 99 | 100 | 101% (inactive) | 102 | 102 | 111% (inactive) | 105% (inactive) | 100% (inactive) | 96.5 | 98.7
26 | CC(C)NC(=O)c1ccccc1-c1nc(-c2ccccc2Cl)no1 | 97.2% (inactive) | 96.7 | 98 | 107% (inactive) | 103 | 108 | 97.8% (inactive) | 98.5% (inactive) | 91.3% (inactive) | 93.2 | 90.2
27 | COc1cccc(C(=O)Nc2ccc(C)cc2)c1 | 100% (inactive) | 99.9 | 100 | 101% (inactive) | 99.2 | 101 | 102% (inactive) | 91.2% (inactive) | 107% (inactive) | 106 | 106
28 | CCOC(=O)Cc1csc(NC(=O)c2sc3nc4cc(C)ccc4cc3c2N)n1 | 98.6% (inactive) | 100 | 89.8 | 104% (inactive) | 92 | 111 | 114% (inactive) | 104% (inactive) | 105% (inactive) | 102 | 104
29 | CN1CCN(C(=O)CC2C(=O)NCCN2Cc2ccc(-c3ccccc3)cc2)CC1 (stereo not drawn) | 96.2% (inactive) | 96.2 | 98.5 | 100% (inactive) | 102 | 99.5 | 97.5% (inactive) | 99.7% (inactive) | 97.8% (inactive) | 100 | 99.1
30 | O=C(c1ccccc1F)N1CCN(c2ccccc2)CC1 | 97% (inactive) | 97.9 | 97.6 | 99.2% (inactive) | 101 | 98.3 | 105% (inactive) | 95.2% (inactive) | 98.3% (inactive) | 101 | 98.5
31 | Cc1cc(N2CCCCC2)n2ncc(-c3ccccc3)c2n1 | 97.6% (inactive) | 97.3 | 98.4 | 102% (inactive) | 106 | 102 | 95.7% (inactive) | 95.2% (inactive) | 104% (inactive) | 103 | 103
32 | O=S(=O)(Nc1nc2ccccc2nc1Cl)c1ccc2ccccc2c1 | 98.4% (inactive) | 97.9 | 98.1 | 95.7% (inactive) | 92.6 | 97.3 | 96.8% (inactive) | 95.9% (inactive) | 88.6% (inactive) | 88.4 | 88.2
33 | C=CCOc1cccc(C(=O)/C=C2/C(=O)Nc3ccccc32)c1 | 102% (inactive) | 97.9 | 98.8 | 114% (inactive) | 107 | 117 | 112% (inactive) | 105% (inactive) | 102% (inactive) | 103 | 98.1
